In ChEMBL document CHEMBL1914294, “Synthesis, molecular modeling and preliminary biological evaluation of a set of 3-acetyl-2,5-disubstituted-2,3-dihydro-1,3,4-oxadiazole as potential antibacterial, anti-Trypanosoma cruzi and antifungal agents” (Bioorg Med Chem, 2011):
In brackets after ≈: the same amount, converted by molar mass.

Legend:
Trypanosoma cruzi = test: Antitrypanosomal activity against epimastigote form of Trypanosoma cruzi Y after 5 days by spectrophotometer analysis; assay type: functional, organism-based; settings: 120 h
Method in brief: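 Stationary-phase epimastigotes from a 10-day, 28 °C culture were set at 2.0 × 10^6 parasites/mL in LIT medium. Compounds in DMSO were diluted into LIT at 1.25–40.0 µM and incubated 5 days at 28 °C. A580 on days 0 and 5 gave % growth inhibition against untreated cultures. IC50 came from dose–response curves (≥4 concentrations). Triplicate; benznidazole reference.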

Staphylococcus aureus [1] = test: Antibacterial activity against multidrug-resistant Staphylococcus aureus 3SP/R33 after 18 hrs; assay type: functional; settings: 3SP/R33, 18 h
Method in brief: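 Twofold serial dilutions in Tryptic Soy Broth, 0.1 to 80 µg/mL. Stocks prepared in DMSO/TSB 1:10 v/v. Inoculum was adjusted to 0.5 McFarland, then diluted in sterile saline and TSB. Plates were incubated at 35 °C for 18 h. MIC taken as the lowest concentration with no visible growth. Readings at 24 and 48 h served as sterility control. Run in triplicate.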

Staphylococcus aureus [2] = test: Antibacterial activity against vancomycin-intermediate Staphylococcus aureus VISA3 after 18 hrs; assay type: functional; settings: VISA3, 18 h
Method in brief: (§1)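 Twofold serial dilutions in Tryptic Soy Broth, 0.1 to 80 µg/mL; stocks in DMSO/TSB 1:10 v/v. Inoculum adjusted to 0.5 McFarland, then diluted in sterile saline and TSB. Incubated 35 °C for 18 h. MIC taken as the lowest concentration with no visible growth. Triplicate.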

Staphylococcus aureus [3] = test: Antibacterial activity against Staphylococcus aureus ATCC 25923 after 18 hrs; assay type: functional; settings: ATCC 25923, 18 h; method in brief: as §1
Candida albicans = test: Antifungal activity against Candida albicans ATCC 537Y after 48 hrs by serial dilution method; assay type: functional
Method in brief: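 Broth microdilution following CLSI M27-A2, adapted for higher sensitivity. Stocks made in RPMI 1640 with 20% DMSO. Serial dilutions inoculated with C. albicans in RPMI 1640 at 10^3–10^5 CFU/mL final, incubated 35 °C for 48 h. MIC is the lowest concentration giving prominent growth reduction. Wells above 5% v/v DMSO were discarded. Triplicate; fluconazole reference.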

| SMILES | IC50 (Trypanosoma cruzi) [µM] | MIC (Staphylococcus aureus [1]) [µg/mL] | MIC (Staphylococcus aureus [2]) [µg/mL] | MIC (Staphylococcus aureus [3]) [µg/mL] | MIC (Candida albicans) [µg/mL] |
| --- | --- | --- | --- | --- | --- |
| CC(=O)N1N=C(c2ccccc2)OC1c1ccc([N+](=O)[O-])s1 (stereo not given) | 10.2 | 1.25 (≈ 3.94 µM) | 0.63 (≈ 1.99 µM) | 2.46 (≈ 7.75 µM) |  |
| CC(=O)N1N=C(c2ccc(Cl)cc2)OC1c1ccc([N+](=O)[O-])s1 (stereo not given) | 10.8 | 1.25 (≈ 3.55 µM) | 2.5 (≈ 7.11 µM) | 1.97 (≈ 5.6 µM) | 4.25 (≈ 12.1 µM) |
| CC(=O)N1N=C(c2ccc(Br)cc2)OC1c1ccc([N+](=O)[O-])s1 (stereo not given) | 10.2 | 1.25 (≈ 3.15 µM) | 2.5 (≈ 6.31 µM) | 2.66 (≈ 6.71 µM) |  |
| CC(=O)N1N=C(c2ccc(I)cc2)OC1c1ccc([N+](=O)[O-])s1 (stereo not given) | 12.1 | 1.25 (≈ 2.82 µM) | 2.5 (≈ 5.64 µM) | 2.87 (≈ 6.48 µM) |  |
| CC(=O)N1N=C(c2ccc(C(F)(F)F)cc2)OC1c1ccc([N+](=O)[O-])s1 (stereo not given) | 14.2 | 1.25 (≈ 3.24 µM) | 2.5 (≈ 6.49 µM) | 2.62 (≈ 6.8 µM) | 7.2 (≈ 18.7 µM) |
| CC(=O)N1N=C(c2ccc(C)cc2)OC1c1ccc([N+](=O)[O-])s1 (stereo not given) | 11.5 | 1.25 (≈ 3.77 µM) | 2.5 (≈ 7.54 µM) | 2.62 (≈ 7.91 µM) | 2.95 (≈ 8.9 µM) |
| CCc1ccc(C2=NN(C(C)=O)C(c3ccc([N+](=O)[O-])s3)O2)cc1 (stereo not given) | 10.7 | 1.25 (≈ 3.62 µM) | 2.5 (≈ 7.24 µM) | 2.69 (≈ 7.79 µM) |  |
| CCCc1ccc(C2=NN(C(C)=O)C(c3ccc([N+](=O)[O-])s3)O2)cc1 (stereo not given) | 9.9 | 1.25 (≈ 3.48 µM) | 1.25 (≈ 3.48 µM) | 3.28 (≈ 9.13 µM) |  |
| COc1ccc(C2=NN(C(C)=O)C(c3ccc([N+](=O)[O-])s3)O2)cc1 (stereo not given) | 10.7 | 1.25 (≈ 3.6 µM) | 0.63 (≈ 1.81 µM) | 2.23 (≈ 6.42 µM) |  |
| CCOc1ccc(C2=NN(C(C)=O)C(c3ccc([N+](=O)[O-])s3)O2)cc1 (stereo not given) | 26.6 | 1.25 (≈ 3.46 µM) | 2.5 (≈ 6.92 µM) | 2.36 (≈ 6.53 µM) | 5.83 (≈ 16.1 µM) |
| CCCOc1ccc(C2=NN(C(C)=O)C(c3ccc([N+](=O)[O-])s3)O2)cc1 (stereo not given) | 12.2 | 2.5 (≈ 6.66 µM) | 2.5 (≈ 6.66 µM) | 3.28 (≈ 8.74 µM) |  |
| CCCCOc1ccc(C2=NN(C(C)=O)C(c3ccc([N+](=O)[O-])s3)O2)cc1 (stereo not given) | 11.5 | 1.25 (≈ 3.21 µM) | 5 (≈ 12.8 µM) | 1.25 (≈ 3.21 µM) | 6.78 (≈ 17.4 µM) |
| CC(=O)N1N=C(c2ccc([N+](=O)[O-])cc2)OC1c1ccc([N+](=O)[O-])s1 (stereo not given) | 9.85 | 2.5 (≈ 6.9 µM) | 1.25 (≈ 3.45 µM) | 2.39 (≈ 6.6 µM) |  |
| CC(=O)N1N=C(c2ccc(C#N)cc2)OC1c1ccc([N+](=O)[O-])s1 (stereo not given) | 8.19 | 1.25 (≈ 3.65 µM) | 0.63 (≈ 1.84 µM) | 2.66 (≈ 7.77 µM) |  |
| COC(=O)c1ccc(C2=NN(C(C)=O)C(c3ccc([N+](=O)[O-])s3)O2)cc1 (stereo not given) | 7.91 | 1.25 (≈ 3.33 µM) | 0.63 (≈ 1.68 µM) | 2.95 (≈ 7.86 µM) |  |
| CC1(C)S[C@@H]2[C@H](NC(=O)[C@H](N)c3ccccc3)C(=O)N2[C@H]1C(=O)O [AMPICILLIN] |  |  |  | 0.1 (≈ 0.286 µM) |  |
| O=C(Cn1ccnc1[N+](=O)[O-])NCc1ccccc1 [BENZNIDAZOLE] | 20.8 |  |  |  |  |
| O=C(N/N=C/c1ccc([N+](=O)[O-])o1)c1ccc(O)cc1 [NIFUROXAZIDE] | 120 |  | 5 (≈ 18.2 µM) | 5.9 (≈ 21.4 µM) |  |
